High-throughput results: PubChem BioAssay, Johns Hopkins Ion Channel Center
MrgX1 antag: antagonists of human MrgX1 receptor, primary screen, HEK293 cells, Fluo-4 calcium flux; B-score at 10 µM; Mas-related G-protein coupled receptor member X1 (Homo sapiens), Q96LB2; BAM8-22 antagonism; active compounds read low; AID 588676, 2011; 310,000 compounds, 1.3% hits;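 active = calcium-response B-score plate-corrected more than 3 library SD below zero, starting fluorescence within 5 deviations, no agonist response on first addition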;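 note: peak minus trough fluorescence over baseline after final BAM8-22 challenge near maximal dose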
Target sequence (Q96LB2 whole entry, looked up): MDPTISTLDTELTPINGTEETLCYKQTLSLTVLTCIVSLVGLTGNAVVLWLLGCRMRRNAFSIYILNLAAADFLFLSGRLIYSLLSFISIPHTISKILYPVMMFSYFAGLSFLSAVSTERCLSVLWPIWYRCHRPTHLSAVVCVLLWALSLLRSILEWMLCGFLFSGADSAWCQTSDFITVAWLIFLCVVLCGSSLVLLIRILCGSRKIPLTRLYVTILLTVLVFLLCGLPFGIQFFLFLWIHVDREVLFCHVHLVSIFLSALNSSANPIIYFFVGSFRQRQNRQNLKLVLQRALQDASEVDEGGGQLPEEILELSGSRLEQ
RGS4 block: RGS4 inhibitors, primary screen, cell-based, HEK293 M3R inducible RGS4, calcium flux | B-score at 10 µM | 310,000 compounds, 0.45% hits | Regulator of G-protein signaling 4 (Homo sapiens), P49798 | AID 463165, 2010 | Fluo-4 calcium flux; active compounds read high; triggered by carbachol at its EC20;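 active = B-score, a plate-corrected calcium signal, over three deviations above library mean, with baseline fluorescence within five deviations of library mean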;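 note: RGS4 expression induced by doxycycline in cells with stable M3 receptor; B-score is computed from the integrated fluorescence ratio over baseline after carbachol; higher B-score means a larger calcium signal and so more RGS4 inhibition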
Target sequence (P49798 whole entry, looked up): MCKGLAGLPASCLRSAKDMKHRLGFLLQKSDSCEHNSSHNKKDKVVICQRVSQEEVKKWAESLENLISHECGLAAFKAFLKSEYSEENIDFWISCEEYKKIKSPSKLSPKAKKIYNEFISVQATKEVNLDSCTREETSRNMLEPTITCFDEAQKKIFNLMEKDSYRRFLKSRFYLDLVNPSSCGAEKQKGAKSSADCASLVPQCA
RGS4 act: RGS4 potentiators or activators, primary screen, cell-based, HEK293 M3R inducible RGS4, calcium flux; carbachol calcium flux Fluo4; active compounds read low; B-score at 10 µM; 310,000 compounds, 0.92% hits; AID 463111, 2010;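 active = B-score of the integrated calcium signal more than 4 SD below the library mean, with starting fluorescence not abnormally high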;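 note: negative B-score means reduced calcium response which marks RGS4 activation or potentiation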
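test system = HEK293 cells with stable M3R and inducible RGS4 | schedule = recording 10 s baseline at 1 Hz, 100 s post-agonist | technique = Fluo4-AM (2 µM) calcium-flux fluorescence, kinetic read | measure = Agonist-evoked peak-minus-minimum fluorescence over baseline, integrated ratio, B score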
MrgX1 agonist: agonists of human MrgX1 receptor, primary screen, HEK293 cells, Fluo-4 calcium flux | Mas-related G-protein coupled receptor member X1 (Homo sapiens), Q96LB2 | Fluo-4 calcium fluorescence, agonist mode; active compounds read high | B-score at 10 µM | 310,000 compounds, 0.44% hits | AID 588627, 2011;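 active = calcium response B-score plate-corrected fluorescence ratio at least 3 library SD, with starting fluorescence B-score inside 5 SD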
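Material – MrgX1-expressing HEK293 cells · Input – 15,000 cells seeded per well · Dosing – compound as first of three additions · Times – overnight seeding, then 1 h dark dye loading · Measured by – kinetic Fluo-4 NW fluorescence of intracellular calcium · Read-out – B-scored fluorescence response ratio · Benchmarks – positive and negative control wells on each plate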
MrgX1 allo act: positive allosteric modulators of MrgX1, primary screen, HEK293 cells, Fluo-4 calcium flux. 310,000 compounds, 0.63% hits. Mas-related G-protein coupled receptor member X1 (Homo sapiens), Q96LB2. AID 588675, 2011. B-score at 10 µM. FDSS; active compounds read high;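 active = plate-corrected calcium response at least 3 library SD above typical, normal starting fluorescence, not activating the receptor alone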;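 note: compound read alongside a low EC10 to EC30 dose of BAM8-22 agonist; peak minus trough fluorescence over baseline measured at the second addition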
MrgX1 ant reconf: MrgX1 receptor antagonists, duplicate retest, confirmation, HEK293 cells, Fluo-4 calcium flux; shares compounds with MrgX1 antag; BAM8-22 calcium flux; active compounds read low; remaining BAM8-22 calcium response % of control (active compounds read low), % at 10 µM; 2,300 compounds, 19% hits;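 active = remaining agonist calcium response no higher than 100% minus 3 SD of agonist-only control wells, with starting fluorescence near control levels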;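 note: agonist BAM8-22 given at a near maximal EC90 to ECmax level; peak minus minimum fluorescence divided by baseline after agonist addition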
HEK293 Ca flux: nonspecific calcium signal in parental HEK293, confirmation, counter-screen for MrgX1 antagonist project, parental HEK293 cells, Fluo-4 calcium flux; 4,000 compounds, 2% hits; Fluo-4 calcium fluorescence, FDSS; shares compounds with MrgX1 antag; fluorescence ratio F(max-min)/F0 at 10 µM;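 active = duplicate-averaged calcium fluorescence ratio at least three times the standard deviation of buffer wells, a nonspecific response in parental cells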
HEK293 Ca counter: calcium response in parental HEK293 cells, primary screen, counter-screen for MrgX1 allosteric activator project, cell-based, Fluo-4 calcium flux, duplicate; fluorescence ratio F(max-min)/F0 at 10 µM; shares compounds with MrgX1 antag; Fluo-4 fluorescence ratio; active compounds read high; 4,000 compounds, 0.4% hits; AID 624114, 2012;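 active = calcium fluorescence ratio, averaged over duplicates, at least 3 SD of the buffer-well ratio, meaning a nonspecific response in receptor-free cells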;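 note: untransfected parental HEK293 lacking MrgX1 used as counterscreen for MrgX1 allosteric activators; fluorescence change taken during the second addition on a kinetic imager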
HEK293 Ca cntr2: calcium response in parental HEK293 cells, primary screen, counter-screen for MrgX1 agonist project, cell-based, Fluo-4 calcium flux, duplicate, agonist mode; Fluo-4 calcium fluorescence (FDSS); active compounds read high; AID 624115, 2012; fluorescence ratio F(max-min)/F0 at 10 µM; shares compounds with MrgX1 antag; 4,000 compounds, 8.7% hits;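 active = calcium fluorescence ratio at least three times the spread of buffer wells, meaning a non-specific response in parental cells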
Large screens that a line does not name were inactive (follow-up assays come after a bar, where shown). Shown are actives, neighbours in structure and some others; about 3.5% of the full set was active somewhere.

CN(c1cccc(NC(=O)CN(c2ccc(Cl)c(Cl)c2)S(=O)(=O)c2ccccc2)c1)S(C)(=O)=O	none
O=C1COc2ccc(S(=O)(=O)N3CCCC3)cc2N1	none
COC(=O)CCn1nnc(-c2cccs2)n1	MrgX1 antag -6.85 | MrgX1 ant reconf 74.8% | HEK293 Ca flux inactive | HEK293 Ca counter inactive | HEK293 Ca cntr2 inactive
COc1ccc(S(=O)(=O)N2CCCCC2)cc1C(=O)N1CCCCCC1	none
Cc1c(C(=O)N(C)C)c2cc(Cl)ccc2n1O	MrgX1 antag -5.01 | MrgX1 ant reconf inactive | HEK293 Ca flux inactive | HEK293 Ca counter inactive | HEK293 Ca cntr2 inactive
COc1ccc(/C=N/Nc2nc(-c3cccc(S(=O)(=O)N4CCCC4)c3)cs2)cc1OC	none
O=C(CC12CC3CC(CC(C3)C1)C2)N1CCCC1	none
CC1CCCCC1NC(=O)CN1C(=O)CSc2cc(S(=O)(=O)N3CCCCCC3)ccc21 (stereo not given)	none
Cc1cccc2cc3c(N)c(C(=O)N4CCc5ccccc54)sc3nc12	MrgX1 antag -8.4 | MrgX1 ant reconf inactive | HEK293 Ca flux 0.48 | HEK293 Ca counter inactive | HEK293 Ca cntr2 59
CCC(=O)N(CCc1ccccc1)Cc1cc2ccc(OC)cc2[nH]c1=O	none
O=C(CCS(=O)(=O)c1ccccc1)Nc1cccc(-c2nc3ccccc3s2)c1	MrgX1 antag -6.2 | MrgX1 ant reconf 84% | HEK293 Ca flux inactive | HEK293 Ca counter inactive | HEK293 Ca cntr2 inactive
Cc1nn(CC(=O)NCCc2ccco2)c(=O)c2nn(-c3ccccc3)c(C)c12	none
Cc1cc(=O)oc2c(C)c(OC(C)C(=O)NC(Cc3c[nH]c4ccc(O)cc34)C(=O)O)ccc12 (stereo not given)	MrgX1 antag -5.5 | MrgX1 ant reconf inactive | HEK293 Ca flux inactive | HEK293 Ca counter inactive | HEK293 Ca cntr2 inactive
CC(C)Nc1ncnc2c1cnn2-c1ccccc1	MrgX1 antag -4.9 | MrgX1 ant reconf inactive | HEK293 Ca flux inactive | HEK293 Ca counter inactive | HEK293 Ca cntr2 inactive
COC(=O)CC1COc2ccccc2N1C(=O)c1cc(OC)c(OC)c(OC)c1 (stereo not given)	MrgX1 antag -5 | MrgX1 ant reconf inactive | HEK293 Ca flux inactive | HEK293 Ca counter inactive | HEK293 Ca cntr2 inactive
COCCN(C(=O)C1CC1)c1nnc(-c2cccc(C)c2)s1	MrgX1 antag -5.38 | MrgX1 ant reconf inactive | HEK293 Ca flux inactive | HEK293 Ca counter inactive | HEK293 Ca cntr2 inactive
CCS(=O)(=O)N1Cc2ccccc2CC1C(=O)NCCc1ccccc1 (stereo not given)	none
Cc1ccnc(N2CCC(C(=O)Nc3ccc(Oc4ccccc4)cc3)CC2)n1	none
CCC(C)c1ccc(OCC(=O)O)cc1 (stereo not given)	MrgX1 antag -6.9 | MrgX1 ant reconf inactive | HEK293 Ca flux inactive | HEK293 Ca counter inactive | HEK293 Ca cntr2 inactive
Nc1nonc1-c1noc(N2CCCCC2)n1	MrgX1 antag -5.5 | MrgX1 ant reconf 85% | HEK293 Ca flux inactive | HEK293 Ca counter inactive | HEK293 Ca cntr2 inactive
O=C(NCc1nnc(SCC(=O)N2CCN(c3ccccc3)CC2)o1)c1c(F)cccc1F	MrgX1 antag -5.7 | MrgX1 ant reconf inactive | HEK293 Ca flux inactive | HEK293 Ca counter inactive | HEK293 Ca cntr2 inactive
O=C(COc1ccc2c(c1)oc(=O)c1ccccc12)NCCN1CCOCC1	none
O=C(CCSc1ccccc1)NCc1cccnc1	MrgX1 antag -5.5 | MrgX1 ant reconf 85% | HEK293 Ca flux inactive | HEK293 Ca counter inactive | HEK293 Ca cntr2 inactive
CCNC(=S)N/N=C/c1ccc(OCC(=O)Nc2ccc(C)cc2)cc1	MrgX1 antag -10.1 | MrgX1 ant reconf inactive | HEK293 Ca flux inactive | HEK293 Ca counter inactive | HEK293 Ca cntr2 inactive
COc1nc(NCCc2ccc(OC)c(OC)c2)nc(OC)n1	none
CCC(C)(C(=O)NC1CCCC1)N(C(=O)c1ccccn1)c1ccccc1 (stereo not given)	MrgX1 antag -8 | MrgX1 ant reconf inactive | HEK293 Ca flux inactive | HEK293 Ca counter inactive | HEK293 Ca cntr2 inactive
CC(C)(C)OC(=O)N1CC(O)CC1C(=O)OCC(=O)c1ccc(-c2ccccc2)cc1 (stereo not given)	none
CCn1nc(C)c(C2C(C#N)=C(N)OC3=C2C(=O)CC(C)(C)C3)c1C (stereo not given)	none
COc1ccc(NC(=O)CN(C)C(=O)CSc2ccc3c(c2)OCCO3)cc1	MrgX1 antag -5.2 | MrgX1 ant reconf inactive | HEK293 Ca flux inactive | HEK293 Ca counter inactive | HEK293 Ca cntr2 inactive
CCN1CCN(C(=O)c2cnn3c(C(F)F)cc(-c4ccc(C)cc4)nc23)CC1	MrgX1 antag -8.5 | MrgX1 ant reconf inactive | HEK293 Ca flux inactive | HEK293 Ca counter inactive | HEK293 Ca cntr2 inactive
Cc1c(C(=O)NCc2cccnc2)oc2ccc(S(=O)(=O)N3CCC4(CC3)OCCO4)cc12	none
COc1ccc(N=Cc2cc3c(cc2O)OC(N)=C(C#N)C3c2ccccc2)cc1 (stereo not given)	MrgX1 antag -5.9 | MrgX1 ant reconf inactive | HEK293 Ca flux inactive | HEK293 Ca counter inactive | HEK293 Ca cntr2 inactive
O=C(CN1CCN(Cc2ccccc2)CC1)NC(=O)NC1CCCCC1	none
Cc1ccccc1CN1CCN(S(=O)(=O)c2cccc3nsnc23)CC1	MrgX1 antag -11 | MrgX1 ant reconf inactive | HEK293 Ca flux inactive | HEK293 Ca counter inactive | HEK293 Ca cntr2 inactive
Clc1ccc2nnnc(-c3ccccc3)c2c1	MrgX1 antag -4.56 | MrgX1 ant reconf inactive | HEK293 Ca flux inactive | HEK293 Ca counter inactive | HEK293 Ca cntr2 inactive
Oc1oc(-c2ccccc2)nc1/C=N/c1nccs1	none
O=C1CCN(S(=O)(=O)c2ccc(Cl)cc2)CCN1	MrgX1 antag -4.6 | MrgX1 ant reconf 84% | HEK293 Ca flux inactive | HEK293 Ca counter inactive | HEK293 Ca cntr2 inactive
COc1ccc2cc(/C=C/C(=O)c3ccco3)c(Cl)nc2c1	none
